Reference: ChEMBL document CHEMBL1255293, “In vitro susceptibility of various genotypic strains of Toxoplasma gondii to pyrimethamine, sulfadiazine, and atovaquone” (Antimicrob Agents Chemother, 2008)
In brackets after ≈: the same amount, converted by molar mass.

Tests used:
Type in all cases: functional, organism-based
Toxoplasma gondii [1] = test: Antimicrobial activity against Toxoplasma gondii isolate GUY-2003-MEL harboring DHPS Ex2, E474D/Ex4, R560K/Ex5, 580 sil Gly/ A597E/627 sil Glu mutant gene and DHFR Ex2, 145 sil Val mutant gene infected in human MRC-5 cells after 72 hrs by ELISA; conditions: MRC5, 72 h
How it was run: (§1)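 Tachyzoites freshly harvested from THP-1 cultures inoculated at 0.4 to 1 tachyzoite/10 cells, adjusted per strain, onto confluent MRC-5 fibroblasts. Drugs were stocked at 1 mg/ml in 50% methanol-50% acetone, diluted in RPMI, and added 3 h post-inoculation in four to eight replicate wells. Incubation was 72 h, then methanol fixation. Read-out was ELISA with rabbit anti-Toxoplasma serum and peroxidase anti-rabbit conjugate, TMB substrate, OD 405 nm. IC50 came from linear regression of OD versus log concentration; experiments were run in duplicate.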

Toxoplasma gondii [2] = test: Antimicrobial activity against Toxoplasma gondii isolate TOU-1998-TRI infected in human MRC-5 cells after 72 hrs by ELISA; conditions: MRC5, 72 h
How it was run: (§2)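 Confluent MRC-5 fibroblasts (3.5 x 10^4 to 4 x 10^4 cells/well) inoculated with tachyzoites freshly harvested from THP-1 cultures, 0.4 to 1 tachyzoite/10 cells adjusted per strain for nonconfluent foci at 72 h. Drugs (stock 1 mg/ml in 50% methanol-50% acetone, diluted in RPMI) added 3 h post-inoculation, four to eight replicate wells per dilution. Cultures incubated 72 h.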

Toxoplasma gondii [3] = test: Antimicrobial activity against Toxoplasma gondii RH harboring DHPS Ex2, E474D/Ex4, R560K/Ex5, 580 sil Gly; A597E/627 sil Glu mutant gene and DHFR Ex3, 156 sil Leu mutant gene infected in human MRC-5 cells after 72 hrs by ELISA; conditions: MRC5, 72 h; how it was run: as §1
Toxoplasma gondii [4] = test: Antimicrobial activity against Toxoplasma gondii isolate GRE-1995-MAE infected in human MRC-5 cells after 72 hrs by ELISA; conditions: MRC5, 72 h; how it was run: as §2
Toxoplasma gondii [5] = test: Antimicrobial activity against Toxoplasma gondii ENT harboring DHPS Ex2, E474D/Ex3, 156 sil Leu/Ex4, R560K/Ex5, 580 sil Gly/A597E/627 sil Glu mutant gene and DHFR Ex3, 156 sil Leu mutant gene infected in human MRC-5 cells after 72 hrs by ELISA; conditions: MRC5, 72 h; how it was run: as §1
Toxoplasma gondii [6] = test: Antimicrobial activity against Toxoplasma gondii isolate RMS-1995-ABE harboring DHPS Ex5, A587V mutant gene infected in human MRC-5 cells after 72 hrs by ELISA; conditions: MRC5, 72 h; how it was run: as §1
Toxoplasma gondii [7] = test: Antimicrobial activity against Toxoplasma gondii ME49 infected in human MRC-5 cells infected in human MRC-5 cells after 72 hrs by ELISA; conditions: ME49, MRC5, 72 h; how it was run: as §2
Toxoplasma gondii [8] = test: Antimicrobial activity against Toxoplasma gondii isolate PSP-2005-MUP infected in human MRC-5 cells after 72 hrs by ELISA; conditions: MRC5, 72 h; how it was run: as §2
Toxoplasma gondii [9] = test: Antimicrobial activity against Toxoplasma gondii B1 harboring DHPS Ex2, E474D/Ex4, R560K/Ex5, 580 sil Gly/ A597E/627 sil Glu mutant gene and DHFR Ex3, 156 sil Leu mutant gene infected in human MRC-5 cells after 72 hrs by ELISA; conditions: B1, MRC5, 72 h; how it was run: as §1
Toxoplasma gondii [10] = test: Antimicrobial activity against Toxoplasma gondii isolate RMS-2001-MAU infected in human MRC-5 cells after 72 hrs by ELISA; conditions: MRC5, 72 h; how it was run: as §2
Toxoplasma gondii [11] = test: Antimicrobial activity against Toxoplasma gondii isolate TRS-2004-REV infected in human MRC-5 cells after 72 hrs by ELISA; conditions: MRC5, 72 h; how it was run: as §2
Toxoplasma gondii [12] = test: Antimicrobial activity against Toxoplasma gondii isolate RMS-2005-HAG infected in human MRC-5 cells after 72 hrs by ELISA; conditions: MRC5, 72 h; how it was run: as §2
Toxoplasma gondii [13] = test: Antimicrobial activity against Toxoplasma gondii isolate GRE-1998-TRA infected in human MRC-5 cells after 72 hrs by ELISA; conditions: MRC5, 72 h; how it was run: as §2
Toxoplasma gondii [14] = test: Antimicrobial activity against Toxoplasma gondii isolate RMS-1994-LEF harboring DHPS Ex2, E474D/Ex4, R560K/Ex5, 580 sil Gly; A597E/627 sil Glu mutant gene and DHFR Ex3, 204 sil Ala mutant gene infected in human MRC-5 cells after 72 hrs by ELISA; conditions: MRC5, 72 h; how it was run: as §1
Toxoplasma gondii [15] = test: Antimicrobial activity against Toxoplasma gondii isolate RMS-2003-DJO infected in human MRC-5 cells after 72 hrs by ELISA; conditions: MRC5, 72 h; how it was run: as §2
Toxoplasma gondii [16] = test: Antimicrobial activity against Toxoplasma gondii NED infected in human MRC-5 cells after 72 hrs by ELISA; conditions: MRC5, 72 h; how it was run: as §2

`O=C1C(O)=C([C@H]2CC[C@H](c3ccc(Cl)cc3)CC2)C(=O)c2ccccc21` [ATOVAQUONE] showed an IC50 (Toxoplasma gondii [1]) of 0.04 µg/mL (≈ 0.109 µM), an IC50 (Toxoplasma gondii [2]) of 0.07 µg/mL (≈ 0.191 µM) and an IC50 (Toxoplasma gondii [3]) of 0.05 µg/mL (≈ 0.136 µM). The IC50 (Toxoplasma gondii [4]) was 0.03 µg/mL (≈ 0.0818 µM), the IC50 (Toxoplasma gondii [5]) was 0.07 µg/mL (≈ 0.191 µM) and the IC50 (Toxoplasma gondii [6]) was 0.11 µg/mL (≈ 0.3 µM). It also gave an IC50 (Toxoplasma gondii [7]) of 0.05 µg/mL (≈ 0.136 µM), an IC50 (Toxoplasma gondii [8]) of 0.06 µg/mL (≈ 0.164 µM) and an IC50 (Toxoplasma gondii [9]) of 0.1 µg/mL (≈ 0.273 µM). The IC50 (Toxoplasma gondii [10]) was 0.06 µg/mL (≈ 0.164 µM), the IC50 (Toxoplasma gondii [11]) was 0.07 µg/mL (≈ 0.191 µM) and the IC50 (Toxoplasma gondii [12]) was 0.04 µg/mL (≈ 0.109 µM). For the same compound, the IC50 (Toxoplasma gondii [13]) was 0.05 µg/mL (≈ 0.136 µM), the IC50 (Toxoplasma gondii [14]) was 0.04 µg/mL (≈ 0.109 µM) and the IC50 (Toxoplasma gondii [15]) was 0.08 µg/mL (≈ 0.218 µM). It also gave an IC50 (Toxoplasma gondii [16]) of 0.03 µg/mL (≈ 0.0818 µM).
Work on `CCc1nc(N)nc(N)c1-c1ccc(Cl)cc1` [PYRIMETHAMINE] yielded an IC50 (Toxoplasma gondii [1]) of 0.25 µg/mL (≈ 1.01 µM), an IC50 (Toxoplasma gondii [2]) of 0.15 µg/mL (≈ 0.603 µM) and an IC50 (Toxoplasma gondii [3]) of 0.1 µg/mL (≈ 0.402 µM). For the same compound, the IC50 (Toxoplasma gondii [4]) was 0.11 µg/mL (≈ 0.442 µM), the IC50 (Toxoplasma gondii [5]) was 0.34 µg/mL (≈ 1.37 µM) and the IC50 (Toxoplasma gondii [6]) was 0.17 µg/mL (≈ 0.684 µM). For the same compound, the IC50 (Toxoplasma gondii [7]) was 0.09 µg/mL (≈ 0.362 µM), the IC50 (Toxoplasma gondii [8]) was 0.14 µg/mL (≈ 0.563 µM) and the IC50 (Toxoplasma gondii [9]) was 0.35 µg/mL (≈ 1.41 µM). For the same compound, the IC50 (Toxoplasma gondii [10]) was 0.12 µg/mL (≈ 0.482 µM), the IC50 (Toxoplasma gondii [11]) was 0.18 µg/mL (≈ 0.724 µM) and the IC50 (Toxoplasma gondii [12]) was 0.11 µg/mL (≈ 0.442 µM). For the same compound, the IC50 (Toxoplasma gondii [13]) was 0.39 µg/mL (≈ 1.57 µM), the IC50 (Toxoplasma gondii [14]) was 0.07 µg/mL (≈ 0.281 µM) and the IC50 (Toxoplasma gondii [15]) was 0.09 µg/mL (≈ 0.362 µM). The IC50 (Toxoplasma gondii [16]) was 0.19 µg/mL (≈ 0.764 µM).
With `Nc1ccc(S(=O)(=O)Nc2ncccn2)cc1` [SULFADIAZINE] the IC50 (Toxoplasma gondii [1]) was 5.35 µg/mL (≈ 21.4 µM), the IC50 (Toxoplasma gondii [2]) was 2.95 µg/mL (≈ 11.8 µM) and the IC50 (Toxoplasma gondii [3]) was 6.52 µg/mL (≈ 26.1 µM). For the same compound, the IC50 (Toxoplasma gondii [4]) was 14.9 µg/mL (≈ 59.7 µM), the IC50 (Toxoplasma gondii [5]) was 4.28 µg/mL (≈ 17.1 µM) and the IC50 (Toxoplasma gondii [6]) was > 50 µg/mL. The IC50 (Toxoplasma gondii [7]) was 6.55 µg/mL (≈ 26.2 µM), the IC50 (Toxoplasma gondii [8]) was 18.8 µg/mL (≈ 75.1 µM) and the IC50 (Toxoplasma gondii [9]) was > 50 µg/mL. The IC50 (Toxoplasma gondii [10]) was > 50 µg/mL, the IC50 (Toxoplasma gondii [11]) was 6.26 µg/mL (≈ 25 µM) and the IC50 (Toxoplasma gondii [12]) was 6.7 µg/mL (≈ 26.8 µM). It also gave an IC50 (Toxoplasma gondii [13]) of 16.8 µg/mL (≈ 67.3 µM), an IC50 (Toxoplasma gondii [14]) of 9.65 µg/mL (≈ 38.6 µM) and an IC50 (Toxoplasma gondii [15]) of 4.9 µg/mL (≈ 19.6 µM). For the same compound, the IC50 (Toxoplasma gondii [16]) was 9.25 µg/mL (≈ 37 µM).
